From ChEMBL document CHEMBL2375276, “Antibacterial oxazolidinone analogues having a N-hydroxyacetyl-substituted seven-membered [1,2,5]triazepane or [1,2,5]oxadiazepane C-ring unit” (Eur J Med Chem, 2013)
≈ marks a conversion by molar mass, not a printed value.

Assays:
Enterococcus faecalis = assay: Ratio of linezolid MIC to compound MIC for Enterococcus faecalis SR1004 clinical isolate; type: functional
Cytochrome P450 1A2 = target: T1, Cytochrome P450 1A2 (Homo sapiens, UniProt P05177); assay: Inhibition of human CYP1A2 assessed as ethoxyresorufin O-deethylation after 20 mins by fluorescence plate reader analysis; type: ADME
T1 sequence (P05177 whole entry): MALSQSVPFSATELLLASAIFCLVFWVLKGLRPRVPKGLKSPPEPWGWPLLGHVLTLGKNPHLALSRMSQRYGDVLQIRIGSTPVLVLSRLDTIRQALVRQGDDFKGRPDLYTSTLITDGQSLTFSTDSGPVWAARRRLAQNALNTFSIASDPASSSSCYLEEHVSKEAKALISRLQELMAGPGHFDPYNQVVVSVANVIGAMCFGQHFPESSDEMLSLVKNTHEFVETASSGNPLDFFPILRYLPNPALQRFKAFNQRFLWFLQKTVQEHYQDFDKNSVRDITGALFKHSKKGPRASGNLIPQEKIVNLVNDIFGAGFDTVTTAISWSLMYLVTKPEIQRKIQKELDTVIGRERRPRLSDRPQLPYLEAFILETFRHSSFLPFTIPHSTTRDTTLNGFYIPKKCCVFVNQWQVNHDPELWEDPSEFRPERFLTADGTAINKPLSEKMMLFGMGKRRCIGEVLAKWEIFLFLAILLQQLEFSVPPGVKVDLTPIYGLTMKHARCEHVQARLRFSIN
Method in brief: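 Human liver microsomes (0.2 mg protein/mL) with 1 mM NADPH in 50 mM HEPES pH 7.4, 10 mM MgCl2, 0.1 mM EDTA. After centrifugation, supernatant read on a fluorescence plate reader. Standard curve from authentic metabolite added to unincubated reaction mix.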

Staphylococcus aureus [1] = assay: Ratio of linezolid ED50 to compound ED50 for methicillin-resistant Staphylococcus aureus SR3637 infected in po dosed JCL/ICR mouse systemic infection model; type: functional
Method in brief: (§1)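 Five-week-old male JCL/ICR mice (20–25 g), five per group, infected intraperitoneally with 0.5 or 1.0 mL bacterial suspension (about 100 times the 50% lethal dose). Test and reference compounds given intravenously or orally 1 h after infection. Mortality followed over 7 days; ED50 with 95% confidence limits by the logit method.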

Staphylococcus aureus [2] = assay: Ratio of linezolid MIC to compound MIC for Staphylococcus aureus Smith; type: functional
Haemophilus influenzae = assay: Ratio of eperezolid MIC to compound MIC for Haemophilus influenzae SR27914 clinical isolate; type: functional
Staphylococcus aureus [3] = assay: Ratio of linezolid ED50 to compound ED50 for methicillin-resistant Staphylococcus aureus SR3637 infected in iv dosed JCL/ICR mouse systemic infection model; type: functional; method in brief: as §1
Cytochrome P450 2C9 = Cytochrome P450 2C9 (Homo sapiens, UniProt P11712); assay: Inhibition of human CYP2C9 assessed as tolbutamide hydroxylation after 20 mins by LC/MS/MS analysis; type: ADME
Method in brief: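 Human liver microsomes (0.2 mg protein/mL) with 1 mM NADPH in 50 mM HEPES pH 7.4, 10 mM MgCl2, 0.1 mM EDTA. After centrifugation, supernatant metabolite measured by LC/MS/MS. Standard curve from authentic metabolite cocktail added to unincubated reaction mix.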

MAO-A = target: T2, MAO-A (Rattus norvegicus, UniProt P21396); assay: Inhibition of MAO-A in rat forebrain using [14C]5-HT as substrate at 30 uM incubated for 20 mins prior to substrate addition measured after 5 mins by liquid scintillation counting analysis relative to control; type: tissue-based; details: probe [14C]5-HT
T2 sequence (P21396 whole entry): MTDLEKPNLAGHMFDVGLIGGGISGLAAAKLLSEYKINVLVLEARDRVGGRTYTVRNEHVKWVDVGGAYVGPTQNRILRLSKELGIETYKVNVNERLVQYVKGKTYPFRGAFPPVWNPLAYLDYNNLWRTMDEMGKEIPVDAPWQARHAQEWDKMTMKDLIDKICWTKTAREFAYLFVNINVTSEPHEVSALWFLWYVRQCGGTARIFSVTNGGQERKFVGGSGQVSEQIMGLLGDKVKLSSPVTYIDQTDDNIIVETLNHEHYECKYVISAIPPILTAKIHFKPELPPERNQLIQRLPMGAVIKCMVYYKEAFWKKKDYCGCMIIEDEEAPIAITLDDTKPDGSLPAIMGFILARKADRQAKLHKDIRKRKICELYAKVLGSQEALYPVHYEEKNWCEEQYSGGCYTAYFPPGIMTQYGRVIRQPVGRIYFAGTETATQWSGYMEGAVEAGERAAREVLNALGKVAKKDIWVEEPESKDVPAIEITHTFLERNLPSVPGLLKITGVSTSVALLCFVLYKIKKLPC

Staphylococcus aureus [4] = assay: Antibacterial activity against linezolid-resistant Staphylococcus aureus NRS271 assessed as growth inhibition by CLSI broth microdilution method; type: functional
Method in brief: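 MIC by CLSI broth microdilution in cation-adjusted Mueller-Hinton broth. Lowest concentration inhibiting growth taken as MIC.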

Enterococcus faecium = assay: Ratio of eperezolid MIC to compound MIC for Enterococcus faecium SR7940 clinical isolate; type: functional

Cytochrome P450 2C9, sequence (P11712 whole entry): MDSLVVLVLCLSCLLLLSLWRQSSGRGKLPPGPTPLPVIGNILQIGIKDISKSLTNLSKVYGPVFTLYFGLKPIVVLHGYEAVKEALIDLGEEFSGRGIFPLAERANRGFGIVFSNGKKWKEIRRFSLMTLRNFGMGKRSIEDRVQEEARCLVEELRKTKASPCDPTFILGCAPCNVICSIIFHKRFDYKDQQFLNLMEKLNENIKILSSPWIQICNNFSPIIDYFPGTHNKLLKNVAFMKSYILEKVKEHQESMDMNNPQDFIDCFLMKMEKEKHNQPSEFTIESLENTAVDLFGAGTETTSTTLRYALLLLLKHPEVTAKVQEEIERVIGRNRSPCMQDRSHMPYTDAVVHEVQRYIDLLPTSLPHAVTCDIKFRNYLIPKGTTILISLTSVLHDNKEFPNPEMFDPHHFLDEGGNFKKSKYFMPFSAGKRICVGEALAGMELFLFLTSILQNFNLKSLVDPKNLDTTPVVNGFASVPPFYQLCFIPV

COC(=S)NC[C@H]1CN(c2ccc(N3CCNN(C(=O)CO)CC3)c(F)c2)C(=O)O1
Ratio (Enterococcus faecalis): 4 | IC50 (Cytochrome P450 1A2): > 20 µM | Ratio ED50 (Staphylococcus aureus [1]): 2 | Ratio (Staphylococcus aureus [2]): 4 | Ratio (Haemophilus influenzae): 4 | Ratio ED50 (Staphylococcus aureus [3]): 3 | IC50 (Cytochrome P450 2C9): > 20 µM | inhibition at 5 min, 30 µM (MAO-A): 48.2% | MIC (Staphylococcus aureus [4]): 2 µg/mL (≈ 4.53 µM) | Ratio (Enterococcus faecium): 4

COC(=S)NC[C@H]1CN(c2cc(F)c(N3CCNN(C(=O)CO)CC3)c(F)c2)C(=O)O1
Ratio (Enterococcus faecalis): 4 | IC50 (Cytochrome P450 1A2): > 20 µM | Ratio (Staphylococcus aureus [2]): 4 | Ratio (Haemophilus influenzae): 4 | IC50 (Cytochrome P450 2C9): > 20 µM | inhibition at 5 min, 30 µM (MAO-A): 12.4% | MIC (Staphylococcus aureus [4]): 2 µg/mL (≈ 4.35 µM) | Ratio (Enterococcus faecium): 4
